How the values were obtained:
[1] = biological target: T1, Calcium/calmodulin-dependent protein kinase type IV (Homo sapiens) (UniProt Q16566); assay: Inhibition of CAMK4 at 1 uM
T1 sequence (whole entry): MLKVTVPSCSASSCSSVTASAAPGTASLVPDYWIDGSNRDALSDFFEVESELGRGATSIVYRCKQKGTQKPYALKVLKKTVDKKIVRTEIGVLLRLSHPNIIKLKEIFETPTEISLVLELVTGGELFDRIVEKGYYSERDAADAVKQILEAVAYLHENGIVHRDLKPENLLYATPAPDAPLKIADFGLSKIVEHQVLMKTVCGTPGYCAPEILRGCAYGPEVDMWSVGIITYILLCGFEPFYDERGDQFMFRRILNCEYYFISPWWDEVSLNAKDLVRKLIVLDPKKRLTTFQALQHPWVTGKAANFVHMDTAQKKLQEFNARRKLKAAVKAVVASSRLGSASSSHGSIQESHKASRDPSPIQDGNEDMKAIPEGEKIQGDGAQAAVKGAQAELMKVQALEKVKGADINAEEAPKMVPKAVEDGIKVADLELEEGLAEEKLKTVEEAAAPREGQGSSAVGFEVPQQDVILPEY

[2] = biological target: Homeodomain-interacting protein kinase 2 (Homo sapiens) (UniProt Q9H2X6); assay: Inhibition of HIPK2 at 1 uM
[3] = biological target: Dual specificity mitogen-activated protein kinase kinase 1 (Homo sapiens) (UniProt Q02750); assay: Inhibition of MEK1 at 1 uM
[4] = biological target: Atypical kinase COQ8A, mitochondrial (Homo sapiens) (UniProt Q8NI60); assay: Inhibition of ADCK3 at 1 uM
Summary of the method: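 Ambit KINOMEscan screen at a single concentration across a 250–400 kinase panel, recorded as percent inhibition. Selectivity was expressed as S(90), the fraction of kinases inhibited >90%.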

[5] = biological target: T2, cGMP-dependent protein kinase 1 (Homo sapiens) (UniProt Q13976); assay: Inhibition of PRKG1 at 1 uM
T2 sequence (whole entry): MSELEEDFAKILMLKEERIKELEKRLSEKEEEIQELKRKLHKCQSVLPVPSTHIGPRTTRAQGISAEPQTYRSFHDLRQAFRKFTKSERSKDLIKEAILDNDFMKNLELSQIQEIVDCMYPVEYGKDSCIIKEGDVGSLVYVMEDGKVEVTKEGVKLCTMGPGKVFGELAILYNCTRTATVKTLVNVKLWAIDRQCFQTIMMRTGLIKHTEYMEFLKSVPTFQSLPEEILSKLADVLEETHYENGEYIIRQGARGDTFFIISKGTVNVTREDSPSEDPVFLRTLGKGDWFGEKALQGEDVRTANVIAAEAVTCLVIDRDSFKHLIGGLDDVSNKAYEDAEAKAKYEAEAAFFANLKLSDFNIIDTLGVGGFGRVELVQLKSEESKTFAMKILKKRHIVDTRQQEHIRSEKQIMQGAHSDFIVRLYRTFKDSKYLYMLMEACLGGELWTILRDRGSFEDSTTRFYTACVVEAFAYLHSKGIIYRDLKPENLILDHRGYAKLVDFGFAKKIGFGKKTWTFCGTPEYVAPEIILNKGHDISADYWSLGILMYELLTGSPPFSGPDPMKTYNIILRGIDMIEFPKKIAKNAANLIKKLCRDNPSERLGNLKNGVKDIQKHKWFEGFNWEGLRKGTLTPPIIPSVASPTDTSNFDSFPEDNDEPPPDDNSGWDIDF

[6] = biological target: T3, Tyrosine-protein kinase Tec (Homo sapiens) (UniProt P42680); assay: Inhibition of TEC at 1 uM
T3 sequence (whole entry): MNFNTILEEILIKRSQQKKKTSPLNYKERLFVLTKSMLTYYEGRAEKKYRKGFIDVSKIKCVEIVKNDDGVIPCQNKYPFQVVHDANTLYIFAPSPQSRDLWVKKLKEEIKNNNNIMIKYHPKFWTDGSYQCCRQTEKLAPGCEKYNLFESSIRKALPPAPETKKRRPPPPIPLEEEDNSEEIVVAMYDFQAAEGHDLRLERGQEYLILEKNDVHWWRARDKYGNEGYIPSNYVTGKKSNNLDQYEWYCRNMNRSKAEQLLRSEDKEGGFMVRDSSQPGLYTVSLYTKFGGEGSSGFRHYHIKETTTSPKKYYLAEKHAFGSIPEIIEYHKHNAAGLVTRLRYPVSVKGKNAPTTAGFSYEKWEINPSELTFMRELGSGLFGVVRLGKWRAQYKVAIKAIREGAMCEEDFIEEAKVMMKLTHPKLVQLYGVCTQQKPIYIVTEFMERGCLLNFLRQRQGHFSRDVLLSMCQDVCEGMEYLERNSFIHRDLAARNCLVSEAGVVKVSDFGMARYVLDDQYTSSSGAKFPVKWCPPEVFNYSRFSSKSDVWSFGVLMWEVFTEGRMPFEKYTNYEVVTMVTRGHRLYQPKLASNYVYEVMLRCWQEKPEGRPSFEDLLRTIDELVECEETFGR

[7] = biological target: Mitogen-activated protein kinase 1 (Homo sapiens) (UniProt P28482); assay: Inhibition of ERK2 at 1 uM
Summary of the method: (§1)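 Single-concentration screen using Ambit Bioscience KINOMEscan technology across a panel of 250–400 kinases. Per-kinase inhibition from this screen was summarized as S(90), the fraction of kinases inhibited by more than 90%.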

[8] = biological target: Phosphorylase b kinase gamma catalytic chain, skeletal muscle/heart isoform (Homo sapiens) (UniProt Q16816); assay: Inhibition of PHKG1 at 1 uM
[9] = biological target: Citron Rho-interacting kinase (Homo sapiens) (UniProt O14578); assay: Inhibition of CIT at 1 uM
Chain of Citron Rho-interacting kinase (Homo sapiens) (O14578 whole entry): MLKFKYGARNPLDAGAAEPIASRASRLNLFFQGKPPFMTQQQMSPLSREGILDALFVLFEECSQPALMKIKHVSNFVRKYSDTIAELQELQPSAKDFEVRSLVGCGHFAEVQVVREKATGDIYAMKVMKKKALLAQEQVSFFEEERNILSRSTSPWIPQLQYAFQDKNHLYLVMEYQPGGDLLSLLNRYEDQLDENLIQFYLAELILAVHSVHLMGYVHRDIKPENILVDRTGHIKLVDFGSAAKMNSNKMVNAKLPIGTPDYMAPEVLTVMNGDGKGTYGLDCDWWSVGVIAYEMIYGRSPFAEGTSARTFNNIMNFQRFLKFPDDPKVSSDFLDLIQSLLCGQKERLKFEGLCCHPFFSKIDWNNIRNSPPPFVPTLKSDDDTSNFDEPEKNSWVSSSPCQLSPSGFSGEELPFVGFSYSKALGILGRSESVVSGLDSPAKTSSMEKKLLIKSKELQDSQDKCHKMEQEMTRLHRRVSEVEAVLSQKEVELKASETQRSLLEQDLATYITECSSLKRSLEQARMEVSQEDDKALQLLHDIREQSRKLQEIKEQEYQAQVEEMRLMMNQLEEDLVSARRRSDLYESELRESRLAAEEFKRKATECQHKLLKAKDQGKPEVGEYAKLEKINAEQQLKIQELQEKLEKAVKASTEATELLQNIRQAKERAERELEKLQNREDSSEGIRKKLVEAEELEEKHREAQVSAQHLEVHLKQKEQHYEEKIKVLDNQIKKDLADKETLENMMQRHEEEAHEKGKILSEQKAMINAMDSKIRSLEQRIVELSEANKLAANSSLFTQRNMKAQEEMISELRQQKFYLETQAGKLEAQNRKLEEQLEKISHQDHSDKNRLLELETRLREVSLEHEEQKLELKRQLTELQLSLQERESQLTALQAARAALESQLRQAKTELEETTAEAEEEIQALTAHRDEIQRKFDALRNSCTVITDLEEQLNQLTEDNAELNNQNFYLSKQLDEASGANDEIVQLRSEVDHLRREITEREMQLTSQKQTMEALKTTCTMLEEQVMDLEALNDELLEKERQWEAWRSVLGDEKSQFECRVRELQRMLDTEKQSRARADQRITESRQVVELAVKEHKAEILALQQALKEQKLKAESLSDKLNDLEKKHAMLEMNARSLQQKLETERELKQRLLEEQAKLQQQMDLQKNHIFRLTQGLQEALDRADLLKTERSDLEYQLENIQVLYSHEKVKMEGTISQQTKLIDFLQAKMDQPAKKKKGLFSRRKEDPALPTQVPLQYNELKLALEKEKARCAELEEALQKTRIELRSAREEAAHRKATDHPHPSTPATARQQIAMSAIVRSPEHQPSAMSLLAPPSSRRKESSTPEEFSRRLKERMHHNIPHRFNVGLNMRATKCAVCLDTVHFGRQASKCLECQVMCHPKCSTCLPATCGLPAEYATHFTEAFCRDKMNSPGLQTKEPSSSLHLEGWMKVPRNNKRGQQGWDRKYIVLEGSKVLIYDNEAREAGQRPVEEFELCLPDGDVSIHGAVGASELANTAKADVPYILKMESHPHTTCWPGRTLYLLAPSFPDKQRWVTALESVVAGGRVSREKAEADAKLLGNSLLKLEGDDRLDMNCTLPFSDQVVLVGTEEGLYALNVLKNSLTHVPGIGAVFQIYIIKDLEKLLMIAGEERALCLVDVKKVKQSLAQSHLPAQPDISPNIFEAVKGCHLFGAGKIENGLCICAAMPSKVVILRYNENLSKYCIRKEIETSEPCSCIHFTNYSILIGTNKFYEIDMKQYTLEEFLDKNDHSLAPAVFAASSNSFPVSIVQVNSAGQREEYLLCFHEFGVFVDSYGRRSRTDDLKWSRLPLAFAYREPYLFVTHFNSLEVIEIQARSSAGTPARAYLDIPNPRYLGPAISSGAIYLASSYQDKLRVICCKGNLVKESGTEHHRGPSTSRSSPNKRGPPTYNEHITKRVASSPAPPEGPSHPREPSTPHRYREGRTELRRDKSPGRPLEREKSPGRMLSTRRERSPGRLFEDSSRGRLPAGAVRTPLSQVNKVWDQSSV

[10] = biological target: Epidermal growth factor receptor (Homo sapiens) (UniProt P04626+P00533+Q15303+P21860); assay: Inhibition of EGFR L747-T751del, Sins mutant at 1 uM; format: protein assay; summary of the method: as §1
[11] = biological target: Proto-oncogene tyrosine-protein kinase Src (Homo sapiens) (UniProt P12931); assay: Inhibition of SRC at 1 uM
[12] = biological target: Ribosomal protein S6 kinase alpha-4 (Homo sapiens) (UniProt O75676); assay: Inhibition of RPS6KA4 C-terminal domain2 at 1 uM
Chain of Ribosomal protein S6 kinase alpha-4 (Homo sapiens) (O75676 whole entry, looked up, the tested form may be a part): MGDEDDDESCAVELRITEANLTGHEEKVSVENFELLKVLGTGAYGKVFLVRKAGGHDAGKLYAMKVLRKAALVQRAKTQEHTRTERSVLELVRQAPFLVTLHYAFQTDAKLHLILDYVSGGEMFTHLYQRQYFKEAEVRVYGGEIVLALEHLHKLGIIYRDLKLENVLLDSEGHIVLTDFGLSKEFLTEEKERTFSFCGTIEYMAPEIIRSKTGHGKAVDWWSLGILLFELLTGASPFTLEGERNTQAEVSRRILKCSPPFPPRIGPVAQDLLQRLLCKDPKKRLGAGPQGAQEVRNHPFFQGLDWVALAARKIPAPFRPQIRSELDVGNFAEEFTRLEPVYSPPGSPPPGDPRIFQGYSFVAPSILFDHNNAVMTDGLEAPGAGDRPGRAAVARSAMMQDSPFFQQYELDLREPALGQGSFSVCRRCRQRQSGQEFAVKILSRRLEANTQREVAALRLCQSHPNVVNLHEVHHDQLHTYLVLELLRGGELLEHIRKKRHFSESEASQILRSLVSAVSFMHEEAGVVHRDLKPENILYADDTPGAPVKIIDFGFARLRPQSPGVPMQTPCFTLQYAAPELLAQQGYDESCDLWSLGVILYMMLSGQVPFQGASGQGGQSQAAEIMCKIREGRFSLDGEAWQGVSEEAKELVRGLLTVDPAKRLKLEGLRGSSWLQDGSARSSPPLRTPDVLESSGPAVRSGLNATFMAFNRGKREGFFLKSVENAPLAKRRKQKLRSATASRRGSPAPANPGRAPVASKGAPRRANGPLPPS

[13] = biological target: Mitogen-activated protein kinase 14 (Homo sapiens) (UniProt Q16539); assay: Inhibition of p38-alpha at 1 uM
Chain of Mitogen-activated protein kinase 14 (Homo sapiens) (Q16539 whole entry): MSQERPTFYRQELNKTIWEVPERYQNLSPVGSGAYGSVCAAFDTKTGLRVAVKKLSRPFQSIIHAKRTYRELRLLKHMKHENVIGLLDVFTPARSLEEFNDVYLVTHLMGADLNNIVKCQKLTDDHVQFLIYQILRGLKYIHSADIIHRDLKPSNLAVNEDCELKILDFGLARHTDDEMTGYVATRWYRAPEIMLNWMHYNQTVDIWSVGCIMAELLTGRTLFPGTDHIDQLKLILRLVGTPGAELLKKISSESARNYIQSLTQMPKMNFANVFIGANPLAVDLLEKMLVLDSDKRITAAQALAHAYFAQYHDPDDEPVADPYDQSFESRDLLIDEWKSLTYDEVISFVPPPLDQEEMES

[14] = biological target: Serine/threonine-protein kinase 26 (Homo sapiens) (UniProt Q9P289); assay: Inhibition of MST4 at 1 uM
Chain of Serine/threonine-protein kinase 26 (Homo sapiens) (Q9P289 2-416 limits assumed): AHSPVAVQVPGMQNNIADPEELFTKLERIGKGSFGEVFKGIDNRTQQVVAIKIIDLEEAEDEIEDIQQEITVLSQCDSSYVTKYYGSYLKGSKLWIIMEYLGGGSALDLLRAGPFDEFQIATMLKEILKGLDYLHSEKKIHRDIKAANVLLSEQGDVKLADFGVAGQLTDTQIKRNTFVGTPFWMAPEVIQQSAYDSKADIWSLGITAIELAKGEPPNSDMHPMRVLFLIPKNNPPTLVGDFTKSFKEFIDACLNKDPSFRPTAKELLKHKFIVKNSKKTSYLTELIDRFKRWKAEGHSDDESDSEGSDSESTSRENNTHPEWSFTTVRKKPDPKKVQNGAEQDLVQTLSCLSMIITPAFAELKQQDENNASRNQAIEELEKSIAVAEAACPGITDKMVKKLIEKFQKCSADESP

[15] = biological target: Ribosomal protein S6 kinase alpha-5 (Homo sapiens) (UniProt O75582); assay: Inhibition of RPS6KA5 C-terminal domain2 at 1 uM
Chain of Ribosomal protein S6 kinase alpha-5 (Homo sapiens) (O75582 whole entry, looked up, the tested form may be a part): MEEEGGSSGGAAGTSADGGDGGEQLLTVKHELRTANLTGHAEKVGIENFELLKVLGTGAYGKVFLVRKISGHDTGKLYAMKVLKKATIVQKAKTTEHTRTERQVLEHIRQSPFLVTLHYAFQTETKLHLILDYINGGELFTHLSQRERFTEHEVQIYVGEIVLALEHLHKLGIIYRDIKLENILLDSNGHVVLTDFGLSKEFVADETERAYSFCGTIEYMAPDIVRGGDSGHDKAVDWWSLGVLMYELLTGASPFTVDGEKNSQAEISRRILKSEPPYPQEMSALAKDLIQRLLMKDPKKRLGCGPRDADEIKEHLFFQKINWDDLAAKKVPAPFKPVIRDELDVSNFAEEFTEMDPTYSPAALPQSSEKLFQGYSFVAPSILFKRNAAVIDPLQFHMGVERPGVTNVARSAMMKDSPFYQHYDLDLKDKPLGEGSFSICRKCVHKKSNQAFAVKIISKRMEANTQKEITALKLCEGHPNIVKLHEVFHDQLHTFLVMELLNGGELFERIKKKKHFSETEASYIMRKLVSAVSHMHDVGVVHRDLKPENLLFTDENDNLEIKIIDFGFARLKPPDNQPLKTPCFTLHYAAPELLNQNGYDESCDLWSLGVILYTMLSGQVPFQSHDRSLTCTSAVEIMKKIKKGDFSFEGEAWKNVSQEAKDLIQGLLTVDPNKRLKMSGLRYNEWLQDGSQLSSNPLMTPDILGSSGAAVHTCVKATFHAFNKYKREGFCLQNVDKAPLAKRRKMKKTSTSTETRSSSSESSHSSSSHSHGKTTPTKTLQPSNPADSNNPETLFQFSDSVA

[16] = biological target: Interferon-induced, double-stranded RNA-activated protein kinase (Homo sapiens) (UniProt P19525); assay: Inhibition of PRKR at 1 uM
Chain of Interferon-induced, double-stranded RNA-activated protein kinase (Homo sapiens) (P19525 whole entry): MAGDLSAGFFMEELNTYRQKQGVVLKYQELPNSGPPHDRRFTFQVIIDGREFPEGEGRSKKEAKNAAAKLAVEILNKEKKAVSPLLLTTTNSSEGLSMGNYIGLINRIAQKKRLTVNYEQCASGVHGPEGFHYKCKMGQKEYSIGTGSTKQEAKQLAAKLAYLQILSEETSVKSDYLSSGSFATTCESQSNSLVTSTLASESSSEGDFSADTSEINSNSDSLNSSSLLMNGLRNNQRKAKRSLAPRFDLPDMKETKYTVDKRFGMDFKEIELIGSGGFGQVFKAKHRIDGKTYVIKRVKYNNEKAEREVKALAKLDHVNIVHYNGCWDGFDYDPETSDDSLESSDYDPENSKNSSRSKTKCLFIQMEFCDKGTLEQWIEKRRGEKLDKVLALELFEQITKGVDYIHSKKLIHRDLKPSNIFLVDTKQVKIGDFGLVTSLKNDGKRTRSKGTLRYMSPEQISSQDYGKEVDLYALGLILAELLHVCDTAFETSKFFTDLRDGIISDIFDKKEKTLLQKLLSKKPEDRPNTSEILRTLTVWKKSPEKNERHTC

[17] = biological target: Fibroblast growth factor receptor 4 (Homo sapiens) (UniProt P22455); assay: Inhibition of FGFR4 at 1 uM
Summary of the method: (§2)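 Single-concentration screen on the Ambit KINOMEscan platform, run against a panel of 250–400 kinases. Per-kinase inhibition was also summarized as S(90), the fraction of kinases inhibited by more than 90%.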

[18] = biological target: Mitogen-activated protein kinase kinase kinase kinase 4 (Homo sapiens) (UniProt O95819); assay: Inhibition of MAP4K4 at 1 uM; summary of the method: as §2

Measured: inhibition

FC(F)(F)c1ccc(Cl)cc1CN1CCNc2ncc(-c3ccnc(N4CCNCC4)c3)cc21
< 50%: all assays above

CN1CCN(c2ccc(-c3cnc4c(c3)N(Cc3cc(F)ccc3F)CCN4)cn2)CC1
< 50%: all assays above

CN1CCN(c2ccc(-c3cnc4c(c3)N(Cc3cc(Cl)ccc3Cl)CCN4)cn2)CC1
< 50%: all assays above

O=C(O)c1ccc(-c2cnc3c(c2)N(Cc2cc(Cl)ccc2C(F)(F)F)CCN3)cc1
not listed: [1] | [2] | [3] | [6] | [9] | [12]
< 50%: all other assays above

CN1CCN(c2ccc(-c3cnc4c(c3)N(Cc3cc(Cl)ccc3C(F)(F)F)CCN4)cn2)CC1
< 50%: all assays above

COC1CCN(C(=O)c2ccc(-c3cnc4c(c3)N(Cc3cc(Cl)ccc3C(F)(F)F)CCN4)cc2)CC1
not listed: [1] | [2] | [3] | [6] | [9] | [12]
< 50%: all other assays above

O=C(c1ccc(-c2cnc3c(c2)N(Cc2cc(Cl)ccc2C(F)(F)F)CCN3)cc1)N1CCC(N2CCCC2)CC1
not listed: [1] | [2] | [3] | [6] | [9] | [12]
< 50%: all other assays above

O=C(c1ccc(-c2cnc3c(c2)N(Cc2cc(Cl)ccc2C(F)(F)F)CCN3)cc1)N1CCCCC1
not listed: [1] | [2] | [3] | [6] | [9] | [12]
< 50%: all other assays above

Reference: ChEMBL document CHEMBL1165965, “Synthesis and structure-activity relationships of 1,2,3,4-tetrahydropyrido[2,3-b]pyrazines as potent and selective inhibitors of the anaplastic lymphoma kinase” (Bioorg Med Chem, 2010)
